For 34 compounds, Ki, IC50 and Kd results are on record in ChEMBL document CHEMBL4118105, “High-Affinity Peptidomimetic Inhibitors of the DCN1-UBC12 Protein-Protein Interaction” (J Med Chem, 2018).

Starred links: 1 amine or outer side, 2 acyl side, 3 side chain; linkers in the order of their positions; H or OH if unused. Non-standard residues stand in square brackets, D forms with d. Residues, ends and D or L forms follow the SMILES beside them. *: point of attachment. 2Nal = N[C@@H](Cc1ccc2ccccc2c1)C(=O)O; Cyclopropanecarbonyl = O=C(C1CC1)*; NHPhenethyl = c1ccc(CCN*)cc1; Isovaleryl = CC(C)CC(=O)*; Isobutyryl = CC(C)C(=O)*; CO = O=C([*:1])[*:2]; NHBn = c1ccc(CN*)cc1; Propionyl = CCC(=O)*; Butyryl = CCCC(=O)*; NHPh = c1ccc(N*)cc1; Moc = COC(=O)*; For = O=C* Some results are limits rather than exact numbers.

T1 sequence (Q96GG9 whole entry, the tested form may be a part): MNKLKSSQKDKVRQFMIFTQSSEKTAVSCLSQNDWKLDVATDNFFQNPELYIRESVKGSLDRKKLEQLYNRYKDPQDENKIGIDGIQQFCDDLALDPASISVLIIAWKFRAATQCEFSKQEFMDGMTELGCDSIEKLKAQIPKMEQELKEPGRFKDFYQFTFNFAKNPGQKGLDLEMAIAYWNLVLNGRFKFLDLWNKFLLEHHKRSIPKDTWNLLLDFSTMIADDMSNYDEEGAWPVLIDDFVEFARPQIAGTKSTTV

The first assay concerns the target T1, DCN1-like protein 1 (Homo sapiens, UniProt Q96GG9). Kind of assay: Displacement of (S)-N1-((19S,22S)-26-Amino-19-carbamoyl-1-(3',6'-dihydroxy-3-oxo-3H-spiro[isobenzofuran-1,9'-xanthen]-5-yl)-1,13,21-trioxo-5,8,11-trioxa-2,14,20-triazahexacosan-22-yl)-2-((2S,5S,8S,11S,14S,17S,20S,23S,26S)-2-(3-amino-3-oxopropyl)-5,20-bis(4-aminobutyl)-14-benzyl-23-((S)-sec-butyl)-11-(hydroxymethyl)-8,17-diisobutyl-26-(naphthalen-2-ylmethyl)-4,7,10,13,16,19,22,25,28-nonaoxo-3,6,9,12,15,18,21,24,27-nonaazanonacosanamido)pentanediamide from recombinant N-terminal His6-tagged human DCN1 (58 to 259 residues) expressed in Escherichia coli Rosetta2 cells after 30 mins by fluorescence polarization assay.
For the compound `CCC(=O)N[C@@H](Cc1ccc2ccccc2c1)C(=O)N[C@H](C(=O)N[C@@H](CCCCN)C(=O)N[C@@H]1CCc2ccccc21)[C@@H](C)CC`, the Ki was determined as 0.16 µM.

Take `CC[C@H](C)[C@H](NC(=O)[C@H](Cc1ccc2ccccc2c1)NC=O)C(=O)N[C@@H](CCCCN)C(=O)N[C@@H](CC(C)C)C(N)=O` (For-[2Nal]IKL-NH2): the IC50 was 128 µM and the Ki was 27.5 µM. In the case of `CCC(=O)N[C@@H](Cc1nc2cc(Cl)ccc2s1)C(=O)N[C@H](C(=O)N[C@@H](CCCCN)C(=O)NC(c1ccccc1)c1ccccc1)C1CCCC1`, the Ki is 0.0886 µM. Consider `CCC(=O)N[C@@H](Cc1ccc2ccccc2c1)C(=O)N[C@@H](Cc1cccs1)C(=O)N[C@@H](CCCCN)C(=O)NC(c1ccccc1)c1ccccc1`, for which the Ki worked out at 0.174 µM. Turning to `CCC(=O)N[C@@H](Cc1nc2ccc(F)cc2s1)C(=O)N[C@H](C(=O)N[C@@H](CCCCN)C(=O)NC(c1ccccc1)c1ccccc1)C1CCCC1`, the Ki is 0.0544 µM. Consider `CCC(=O)N[C@@H](Cc1ccc2ccccc2c1)C(=O)N[C@H](C(=O)N[C@@H](CCCCN)C(=O)NCCc1ccccc1)[C@@H](C)CC` (Propionyl-[2Nal]-Ile-Lys-NHPhenethyl), for which the IC50 stood at 10.8 µM and the Ki is 2.5 µM. For `CC[C@H](C)[C@H](NC(=O)[C@H](Cc1ccc2ccccc2c1)NC(C)=O)C(=O)N[C@@H](CCCCN)C(=O)N[C@@H](CC(C)C)C(N)=O` (Ac-[2Nal]IKL-NH2) the same measures were 16.8 µM and 3.6 µM. As for `CC[C@H](C)[C@H](NC(=O)[C@H](Cc1ccc2ccccc2c1)NC(=O)OC)C(=O)N[C@@H](CCCCN)C(=O)N[C@@H](CC(C)C)C(N)=O` (Moc-[2Nal]IKL-NH2), the IC50 was greater than 50 µM. For the compound `CCC(=O)N[C@@H](Cc1ccc2ccccc2c1)C(=O)N[C@H](C(=O)N[C@@H](CCCCN)C(=O)N[C@@H]1CCCc2ccccc21)[C@@H](C)CC`, the IC50 was 0.55 µM and the Ki worked out at 0.084 µM. Consider `CCC(=O)N[C@@H](Cc1ccc2ccccc2c1)C(=O)N[C@@H](CC(C)(C)C)C(=O)N[C@@H](CCCCN)C(=O)NC(c1ccccc1)c1ccccc1`, for which the Ki was 0.0429 µM.

Consider `CCC(=O)N[C@@H](Cc1nc2c(F)cccc2s1)C(=O)N[C@H](C(=O)N[C@@H](CCCCN)C(=O)NC(c1ccccc1)c1ccccc1)C1CCCC1`, for which the IC50 came to 4.92 µM and the Ki was 1.03 µM. Regarding `CCC(=O)N[C@@H](Cc1ccc2ccccc2c1)C(=O)N[C@H](C(=O)N[C@@H](CCCCN)C(=O)NC(c1ccccc1)c1ccccc1)[C@@H](C)CC`, the Ki was determined as 0.097 µM. On the same count and under the same terms, for `CCC(=O)N[C@@H](Cc1nc2cc(F)ccc2s1)C(=O)N[C@H](C(=O)N[C@@H](CCCCN)C(=O)NC(c1ccccc1)c1ccccc1)C1CCCC1` the value was 0.224 µM. Regarding `CCC(=O)N[C@@H](Cc1ccc2ccccc2c1)C(=O)N[C@H](C(=O)N[C@@H](CCCCN)C(=O)NC(c1ccccc1)c1ccccc1)C1CCCCC1`, the IC50 came to 0.613 µM and the Ki was found to be 0.0973 µM. For `CCC(=O)N[C@@H](Cc1ccc2ccccc2c1)C(=O)N[C@H](C(=O)N[C@@H](CCCCN)C(=O)N[C@@H](CC(C)C)C(N)=O)[C@@H](C)CC` (Propionyl-[2Nal]IKL-NH2), in that order: 5.2 µM and 1.1 µM. For the compound `CCC(=O)N[C@@H](Cc1nc2ccccc2s1)C(=O)N[C@H](C(=O)N[C@@H](CCCCN)C(=O)NC(c1ccccc1)c1ccccc1)C1CCCC1`, the Ki was found to be 0.0507 µM.

Take `CC[C@H](C)[C@H](NC(=O)[C@H](Cc1ccc2ccccc2c1)NC(=O)CC(C)C)C(=O)N[C@@H](CCCCN)C(=O)N[C@@H](CC(C)C)C(N)=O` (Isovaleryl-[2Nal]IKL-NH2): the IC50 is greater than 20 µM. For the compound `CC[C@H](C)[C@H](NC(=O)[C@H](Cc1ccc2ccccc2c1)NC(=O)NC)C(=O)N[C@@H](CCCCN)C(=O)N[C@@H](CC(C)C)C(N)=O` ({NHMe-CO}-[2Nal]IKL-NH2), the IC50 was 18.5 µM and the Ki came to 4 µM. In the case of `CCC(=O)N[C@@H](Cc1ccc2ccccc2c1)C(=O)N[C@H](C(=O)N[C@@H](CCCCN)C(=O)NC(c1ccccc1)c1ccccc1)C1CCCC1`, the IC50 is 0.33 µM and the Ki turned out to be 0.0363 µM. With `CCC(=O)N[C@@H](Cc1nc2ccc(Cl)cc2s1)C(=O)N[C@H](C(=O)N[C@@H](CCCCN)C(=O)NC(c1ccccc1)c1ccccc1)C1CCCC1`, the IC50 is 0.132 µM and the Ki was less than 0.05 µM. `CC[C@H](C)[C@H](NC(=O)[C@H](Cc1ccc2ccccc2c1)NC(=O)C1CC1)C(=O)N[C@@H](CCCCN)C(=O)N[C@@H](CC(C)C)C(N)=O` (Cyclopropanecarbonyl-[2Nal]IKL-NH2): the IC50 was found to be 25.1 µM and the inhibition constant Ki came out at 5.4 µM. `CCC(=O)N[C@@H](Cc1ccc2ccccc2c1)C(=O)N[C@@H](CC1CCCCC1)C(=O)N[C@@H](CCCCN)C(=O)NC(c1ccccc1)c1ccccc1`: the IC50 was found to be 0.368 µM and the Ki turned out to be 0.0443 µM. Take `CCC(=O)N[C@@H](Cc1ccc2ccccc2c1)C(=O)N[C@H](C(=O)N[C@@H](CCCCN)C(=O)N[C@H]1CCCc2ccccc21)[C@@H](C)CC`: the Ki was 0.14 µM. As to `CCC(=O)N[C@@H](Cc1ccc2ccccc2c1)C(=O)N[C@H](C(=O)N[C@@H](CCCCN)C(=O)N[C@H]1CCc2ccccc21)[C@@H](C)CC`, the Ki turned out to be 0.38 µM. For the compound `CCC(=O)N[C@@H](Cc1ccc2ccccc2c1)C(=O)N[C@H](C(=O)N[C@@H](CCCCN)C(=O)NCc1ccccc1)[C@@H](C)CC` (Propionyl-[2Nal]-Ile-Lys-NHBn), the Ki came out at 0.81 µM. As for `CCC(=O)N[C@@H](Cc1ccc2ccccc2c1)C(=O)N[C@@H](CC(F)(F)F)C(=O)N[C@@H](CCCCN)C(=O)NC(c1ccccc1)c1ccccc1`, the IC50 amounted to 3.27 µM and the Ki is 0.672 µM. With `CCCC(=O)N[C@@H](Cc1ccc2ccccc2c1)C(=O)N[C@H](C(=O)N[C@@H](CCCCN)C(=O)N[C@@H](CC(C)C)C(N)=O)[C@@H](C)CC` (Butyryl-[2Nal]IKL-NH2), the IC50 turned out to be 37 µM and the Ki worked out at 8 µM.

Take `CC[C@H](C)[C@H](NC(=O)[C@H](Cc1ccc2ccccc2c1)NC(=O)C(C)C)C(=O)N[C@@H](CCCCN)C(=O)N[C@@H](CC(C)C)C(N)=O` (Isobutyryl-[2Nal]IKL-NH2): the IC50 turned out to be 16.5 µM and the Ki is 3.5 µM. Regarding `CCC(=O)N[C@@H](Cc1ccc2ccccc2c1)C(=O)N[C@H](C(=O)N[C@@H](CCCCN)C(=O)Nc1ccccc1)[C@@H](C)CC` (Propionyl-[2Nal]-Ile-Lys-NHPh), the IC50 stood at 34.9 µM and the Ki amounted to 7.5 µM. `CC[C@H](C)[C@H](NC(=O)[C@H](CCSC)NC(C)=O)C(=O)N[C@@H](CCCCN)C(=O)N[C@@H](CC(C)C)C(N)=O` (Ac-MIKL-NH2): the IC50 came out at 599 µM and the Ki came to 130 µM. Consider `CC[C@H](C)[C@H](NC(=O)[C@@H](N)Cc1ccc2ccccc2c1)C(=O)N[C@@H](CCCCN)C(=O)N[C@@H](CC(C)C)C(N)=O` (H-[2Nal]IKL-NH2), for which the IC50 is greater than 100 µM.

For a further assay, the target named is T1, DCN1-like protein 1. As to the kind of experiment: Binding affinity to biotin labeled recombinant N-terminal His6-tagged human DCN1 (58 to 259 residues) expressed in Escherichia coli Rosetta2 cells by biolayer interferometry analysis. Put shortly:
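Recombinant human DCN1 (58–259) was biotinylated at a 1:1 molar ratio in PBS for 2 h at 4 °C, dialyzed, then loaded on super streptavidin sensors from a 10 μg/mL solution. Blocked streptavidin sensors served as reference.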
Turning to `CCC(=O)N[C@@H](Cc1nc2ccc(Cl)cc2s1)C(=O)N[C@H](C(=O)N[C@@H](CCCCN)C(=O)N[C@@H]1CCOc2ccccc21)C1CCCC1`, the Kd was 0.0041 µM.

Consider `CCC(=O)N[C@@H](Cc1nc2ccc(F)cc2s1)C(=O)N[C@H](C(=O)N[C@@H](CCCCN)C(=O)NC(c1ccccc1)c1ccccc1)C1CCCC1`, for which the Kd turned out to be 0.037 µM.

For `CCC(=O)N[C@@H](Cc1nc2ccccc2s1)C(=O)N[C@H](C(=O)N[C@@H](CCCCN)C(=O)NC(c1ccccc1)c1ccccc1)C1CCCC1`, the Kd stood at 0.0318 µM. Turning to `CCC(=O)N[C@@H](Cc1ccc2ccccc2c1)C(=O)N[C@H](C(=O)N[C@@H](CCCCN)C(=O)NC(c1ccccc1)c1ccccc1)C1CCCC1`, the Kd turned out to be 0.0564 µM. As to `CCC(=O)N[C@@H](Cc1nc2ccc(Cl)cc2s1)C(=O)N[C@H](C(=O)N[C@@H](CCCCN)C(=O)NC(c1ccccc1)c1ccccc1)C1CCCC1`, the Kd came out at 0.0081 µM. In the case of `CCC(=O)N[C@@H](Cc1nc2ccc(Cl)cc2s1)C(=O)N[C@H](C(=O)N[C@@H](CCCCN(C)C)C(=O)N[C@@H]1CCOc2ccccc21)C1CCCC1`, the Kd turned out to be 0.0057 µM.

For the compound `CCC(=O)N[C@@H](Cc1nc2ccc(Cl)cc2s1)C(=O)N[C@H](C(=O)N[C@@H](CCCCN)C(=O)N[C@@H]1CCCc2ccccc21)C1CCCC1`, the Kd is 0.0083 µM.
